The values that follow come from ChEMBL document CHEMBL4699429, “Novel 1,3,4-thiadiazole compounds as potential MAO-A inhibitors - design, synthesis, biological evaluation and molecular modelling” (RSC Med Chem, 2020).

Structures are written as SMILES.

Data set [1] addresses T1, Amine oxidase [flavin-containing] A (Homo sapiens, UniProt P21397).
T1 sequence (P21397 whole entry): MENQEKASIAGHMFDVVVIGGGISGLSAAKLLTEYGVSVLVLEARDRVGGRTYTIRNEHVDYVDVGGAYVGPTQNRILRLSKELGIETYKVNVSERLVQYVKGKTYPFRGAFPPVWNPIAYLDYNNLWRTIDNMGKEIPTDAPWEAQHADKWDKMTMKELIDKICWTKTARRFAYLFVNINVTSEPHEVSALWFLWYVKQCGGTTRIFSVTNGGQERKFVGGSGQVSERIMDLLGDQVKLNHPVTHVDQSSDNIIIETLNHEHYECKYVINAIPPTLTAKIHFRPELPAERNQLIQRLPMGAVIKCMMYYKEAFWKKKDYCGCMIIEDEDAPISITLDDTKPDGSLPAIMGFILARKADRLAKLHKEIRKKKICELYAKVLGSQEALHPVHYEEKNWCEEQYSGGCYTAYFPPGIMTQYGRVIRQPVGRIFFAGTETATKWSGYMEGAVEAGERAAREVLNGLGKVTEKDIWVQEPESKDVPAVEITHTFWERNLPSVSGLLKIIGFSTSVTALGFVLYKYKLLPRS
As to the kind of experiment: Inhibition of human recombinant MAO-A at 1 nM using tyramine as substrate preincubated with enzyme for 30 mins followed by incubation with substrate for 30 mins by Amplex Red reagent based fluorometric method relative to control. The note with it: 0.5 h, time 60 min. In outline: (§1)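 Recombinant hMAO-A at 0.5 U/mL in phosphate buffer. Inhibitors are dissolved in 2% DMSO and preincubated with enzyme at 37 °C for 30 min. The working solution is then added: horseradish peroxidase, Amplex (Ampliflu) red and tyramine. Fluorescence (Ex/Em 535/587 nm) is read at 5-min intervals over 30 min at 37 °C. Controls use 2% DMSO. Background without enzyme is subtracted. Peroxidase interference is checked with H2O2.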

Data set [2] addresses T1, Amine oxidase [flavin-containing] A. As to the kind of experiment: Inhibition of human recombinant MAO-A at 0.01 nM using tyramine as substrate preincubated with enzyme for 30 mins followed by incubation with substrate for 30 mins by Amplex Red reagent based fluorometric method relative to control. Particulars: 0.5 h, time 60 min. In a few lines:
as §1

For data set [3] the target is unchanged. The data set can be described thus: Inhibition of human recombinant MAO-A at 1 uM using tyramine as substrate preincubated with enzyme for 30 mins followed by incubation with substrate for 30 mins by Amplex Red reagent based fluorometric method relative to control. Particulars: 0.5 h, time 60 min. In a few lines: as §1
The target of data set [4] is T2, Amine oxidase [flavin-containing] B (Homo sapiens, UniProt P27338).
T2 sequence (P27338 whole entry): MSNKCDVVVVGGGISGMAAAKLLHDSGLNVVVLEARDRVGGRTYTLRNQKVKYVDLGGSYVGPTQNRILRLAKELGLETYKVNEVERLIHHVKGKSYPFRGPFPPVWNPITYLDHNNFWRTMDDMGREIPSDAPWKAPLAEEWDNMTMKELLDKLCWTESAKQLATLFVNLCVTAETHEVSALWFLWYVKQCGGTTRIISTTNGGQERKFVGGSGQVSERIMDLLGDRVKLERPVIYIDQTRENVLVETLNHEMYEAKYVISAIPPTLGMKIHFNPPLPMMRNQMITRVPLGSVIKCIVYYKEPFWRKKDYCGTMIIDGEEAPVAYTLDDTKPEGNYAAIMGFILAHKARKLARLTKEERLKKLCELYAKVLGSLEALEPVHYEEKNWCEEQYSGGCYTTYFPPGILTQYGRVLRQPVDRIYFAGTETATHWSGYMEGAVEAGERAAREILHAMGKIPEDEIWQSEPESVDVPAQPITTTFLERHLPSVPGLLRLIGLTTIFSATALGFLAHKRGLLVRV
As to the kind of experiment: Inhibition of human recombinant MAO-B at 1 mM using tyramine as substrate preincubated with enzyme for 30 mins followed by incubation with substrate for 30 mins by Amplex Red reagent based fluorometric method relative to control. Particulars: 0.5 h, read-out: INH.

For data set [5], the target named is T1, Amine oxidase [flavin-containing] A. As to the kind of experiment: Inhibition of human recombinant MAO-A at 100 uM using tyramine as substrate preincubated with enzyme for 30 mins followed by incubation with substrate for 30 mins by Amplex Red reagent based fluorometric method relative to control. The note with it: 0.5 h, time 60 min. In outline: as §1
The target is the same in data set [6]. The data set can be described thus: Inhibition of human recombinant MAO-A at 0.01 uM using tyramine as substrate preincubated with enzyme for 30 mins followed by incubation with substrate for 30 mins by Amplex Red reagent based fluorometric method relative to control. Particulars: 0.5 h, time 60 min. In outline:
as §1

Data set [7] has the same target. As to the kind of experiment: Inhibition of human recombinant MAO-A at 1 mM using tyramine as substrate preincubated with enzyme for 30 mins followed by incubation with substrate for 30 mins by Amplex Red reagent based fluorometric method relative to control. The note with it: 0.5 h, time 60 min. In a few lines:
as §1

Data set [8] has the same target. The data set can be described thus: Inhibition of human recombinant MAO-A at 0.1 uM using tyramine as substrate preincubated with enzyme for 30 mins followed by incubation with substrate for 30 mins by Amplex Red reagent based fluorometric method relative to control. Particulars: 0.5 h, time 60 min. In a few lines:
as §1

Data set [9] has the same target. As to the kind of experiment: Inhibition of human recombinant MAO-A at 0.1 nM using tyramine as substrate preincubated with enzyme for 30 mins followed by incubation with substrate for 30 mins by Amplex Red reagent based fluorometric method relative to control. The note with it: 0.5 h, time 60 min. In a few lines:
as §1

Data set [10] has the same target. The data set can be described thus: Inhibition of human recombinant MAO-A using tyramine as substrate preincubated with enzyme for 30 mins followed by incubation with substrate for 30 mins by Amplex Red reagent based fluorometric method. In a few lines:
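Recombinant hMAO-A at 0.5 U/mL in phosphate buffer. Inhibitors are dissolved in 2% DMSO and preincubated with enzyme at 37 °C for 30 min. The working solution is then added: horseradish peroxidase, Amplex (Ampliflu) red and tyramine. Controls use 2% DMSO. Background without enzyme is subtracted. Peroxidase interference is checked with H2O2.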

Data set [11] concerns the target T2, Amine oxidase [flavin-containing] B. As to the kind of experiment: Inhibition of human recombinant MAO-B at 100 uM using tyramine as substrate preincubated with enzyme for 30 mins followed by incubation with substrate for 30 mins by Amplex Red reagent based fluorometric method relative to control. The note with it: 0.5 h, read-out: INH.
Data set [12] addresses T1, Amine oxidase [flavin-containing] A. As to the kind of experiment: Inhibition of human recombinant MAO-A at 10 uM using tyramine as substrate preincubated with enzyme for 30 mins followed by incubation with substrate for 30 mins by Amplex Red reagent based fluorometric method relative to control. Particulars: 0.5 h, time 60 min. In outline:
as §1

Data set [13] shares this target. As to the kind of experiment: Inhibition of human recombinant MAO-A assessed as enzyme residual activity using tyramine as substrate at 4XIC50 incubated with enzyme for 15 mins followed by substrate addition by Amplex Red reagent based fluorometric method relative to control. The note with it: 0.25 h. In a few lines:
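Recombinant hMAO-A (1 U mL⁻¹) preincubated with inhibitor for 15 min at 37 °C in 0.05 M potassium phosphate, pH 7.4, with 5% sucrose and 1% DMSO. The mixture was dialysed 24 h at 4 °C (12 000 Da cut-off) against 100 mM potassium phosphate, pH 7.4, 5% sucrose, with two buffer changes. Residual activity was then measured in triplicate and reported as mean ± SEM.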

For data set [14] the target is unchanged. As to the kind of experiment: Competitive inhibition of human recombinant MAO-A using tyramine as substrate preincubated with enzyme for 30 mins followed by substrate addition and measured for 30 mins by Lineweaver-burk plot analysis.

A word on the IC50: it is the concentration that gives 50% inhibition. In the case of `C=CCNc1nnc(SCC(=O)N(Cc2cccc([N+](=O)[O-])c2)c2ccc(F)cc2)s1`, the inhibition at 0.001 µM in data set [1] came out at 20.5%. Besides, the inhibition at 10 pM in data set [2] came to 10.2%. The inhibition at 1 µM in [3] came to 56.5%. The inhibition at 1000 µM in data set [4] is 38.1%; in data set [7], 92%. Also, the figures for the inhibition at 100 µM in data set [5] and in data set [11] were 86.4% and 29.2%, respectively. In addition, the inhibition at 0.01 µM in [6] was found to be 32.7%. Further, in data set [8], the inhibition at 0.1 µM was 43.2%. Also, the inhibition at 0.0001 µM in [9] was 13.5%. Moreover, the IC50 in data set [10] is 0.502 µM. Besides, in data set [12], the inhibition at 10 µM was determined as 75.2%.
Turning to `Cc1ccc(Nc2nnc(SCC(=O)N(Cc3cccc([N+](=O)[O-])c3)c3ccc(F)cc3)s2)cc1`, the inhibition at 1000 µM in [4] is 37.9%; in data set [7], 87.6%. Further, the inhibition at 100 µM was determined as 42.7% in [5] and 26.5% in data set [11].
Consider `CC(C)CNc1nnc(SCC(=O)N(Cc2cccc([N+](=O)[O-])c2)c2ccc(F)cc2)s1`, for which the inhibition at 0.001 µM in [1] came to 17.3%. In addition, the inhibition at 10 pM in data set [2] amounted to 6.36%. Also, in [3], the inhibition at 1 µM came to 43.2%. The values for the inhibition at 1000 µM in data set [4] and in [7] were 36% and 93.5%, respectively. Besides, the inhibition at 100 µM in data set [5] stood at 84.3%; in [11], 24.2%. The inhibition at 0.01 µM in data set [6] came to 25.5%. In addition, the inhibition at 0.1 µM in data set [8] stood at 31.8%. The inhibition at 0.0001 µM in data set [9] stood at 12.6%. Moreover, the IC50 in data set [10] is 1.79 µM. Moreover, in [12], the inhibition at 10 µM turned out to be 72.6%.
The term Ki denotes a dissociation constant, usually derived from enzyme kinetics or from competition with a known ligand. For the compound `COCCNc1nnc(SCC(=O)N(Cc2cccc([N+](=O)[O-])c2)c2ccc(F)cc2)s1`, in [1], the inhibition at 0.001 µM stood at 26.9%. Moreover, the inhibition at 10 pM in data set [2] came to 13.5%. Also, the inhibition at 1 µM in [3] came to 72.7%. In addition, the Activity in data set [13] is listed as 25.956%. The inhibition at 1000 µM in [4] amounted to 38.6%; in data set [7] it was 94.1%. Also, the inhibition at 100 µM was 91.5% in [5] and 25.7% in data set [11]. Further, the inhibition at 0.01 µM in [6] was found to be 34.7%. In data set [14], the Ki was determined as 0.033 µM. In addition, the inhibition at 0.1 µM in [8] was 61.1%. Further, in data set [9], the inhibition at 0.0001 µM came to 20.1%. For the same compound, in data set [10], the IC50 came out at 0.06 µM. The inhibition at 10 µM in data set [12] was 80.6%.
For `C#CCN(C)CCCOc1ccc(Cl)cc1Cl` [CLORGILINE], in [1], the inhibition at 0.001 µM stood at 21.7%. Moreover, the inhibition at 10 pM in [2] came out at 11.3%. Moreover, the inhibition at 1 µM in data set [3] was determined as 79.1%. For the same compound, in data set [13], the Activity was found to be 88.315%. The inhibition at 100 µM in data set [5] stood at 92.1%. The inhibition at 0.01 µM in data set [6] is 35.3%. Moreover, the inhibition at 1000 µM in data set [7] was determined as 96.4%. Further, the inhibition at 0.1 µM in [8] worked out at 63.9%. The inhibition at 0.0001 µM in data set [9] was 17%. In [12], the inhibition at 10 µM is 88.5%.
Take `O=C(NCCN1CCOCC1)c1ccc(Cl)cc1` [MOCLOBEMIDE]: the inhibition at 0.001 µM in data set [1] was 15.4%. The inhibition at 10 pM in [2] was 7.25%. Also, in data set [3], the inhibition at 1 µM is 35.8%. Moreover, the Activity in data set [13] came out at 31.253%. Further, in data set [5], the inhibition at 100 µM was 83.1%. Besides, in data set [6], the inhibition at 0.01 µM was determined as 19.6%. The inhibition at 1000 µM in [7] turned out to be 95.3%. Besides, the inhibition at 0.1 µM in data set [8] was 24.5%. Moreover, the inhibition at 0.0001 µM in data set [9] was 12.8%. Moreover, in [12], the inhibition at 10 µM worked out at 62.4%.
